Experimental data published in article PMC6811854 (ACS Omega, 2019).

How the values were obtained:
[1] = tested on: Neuro2A cells; assay: Neurite outgrowth assay; format: cell-based, mouse; conditions: for optimum neuritogenic concentration: average neurite length; for neurite outgrowth promotion compared to no inhibitor (vehicle): differentiated Neuro2A cells, 48 h post-treatment, 10, 1, 0.1, 0.01 μM
[2] = tested on: Neuro2A cells; assay: Cell viability assay; format: cell-based, mouse; conditions: 10 μM, 72 h, MTT assay
Method in brief: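 Neuro2A cells were kept in DMEM/10% FBS with supplements at 37 °C, 5% CO2, and seeded at 10 000 cells/cm2. After 24 h they were differentiated in 1% FBS and exposed to compounds (10, 1.0, 0.1 μM) for 72 h. MTT was added for 2 h at 37 °C, formazan was dissolved in DMSO and absorbance read at 562 nm. Viability is given relative to vehicle.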

[3] = BBB crossing: TLC detection in Zebrafish brain extract; format: in vivo; conditions: 25 mg/kg, intraperitoneal injection
Method in brief: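 Adult zebrafish were dosed with 25 mg/kg test compound or DMSO vehicle. Fish were anaesthetised on ice, and the whole brain was removed and freeze-dried in liquid nitrogen. Brains were ground in HPLC-grade ethyl acetate, sonicated, centrifuged (10 000 rpm, 20 min) and left 20 min to separate the extract. Compound in the extract was detected by TLC.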

[4] = tested on: HDAC8 (class I), HDAC4 (class IIa), HDAC6 (class IIb); assay: HDACi selectivity assay; format: biochemical, Human; conditions: enzymes immunoprecipitated from HeLA cells; 10, 1, 0.1, 0.01, 0.001 μM
[5] = tested on: Zebrafish; assay: Social interaction test in chronic unpredictable stress; format: in vivo, Zebrafish (Danio rerio); conditions: intraperitoneal
Method in brief: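 Adult zebrafish were held at 28 ± 2 °C on a 14/10 h light/dark cycle. They then had 7 days of chronic unpredictable stress, two varied stressors daily (restraint, 33/23 °C, isolation, crowding, predator, chasing, alarm pheromone, etc.). Test compound was given at 10, 25 or 50 mg/kg, with fluoxetine 15 mg/kg as reference. Each fish then spent 120 s with an unfamiliar pink zebrafish target. Video was scored manually for latency, interaction time and freezing; n = 15.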

[6] = tested on: Neuro2A cells; assay: Immunoblot of acetylated H3, H4 and tubulin in Neuro2A cells; format: cell-based, mouse; conditions: 1 μM, compared to vehicle
Method in brief: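 Neuro2A cells were exposed to compound or vehicle and harvested in Laemmli buffer; protein was assayed by amido black. Equal protein went on 12% SDS-PAGE, then PVDF transfer. Primaries ran overnight at 4 °C and secondaries 2 h at room temperature, with chemiluminescent detection. Acetylated H3, H4 and tubulin were quantified and compared with vehicle by Student's t-test.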

[7] = compound 5 at 50 mg dose, vs vehicle-treated group

SMILES | neurite growth activity and viability above the optimum neuritogenic concentration ([1]; Neuro2A cells) | optimum neuritogenic concentration ([1]; Neuro2A cells) [µM] | neurite outgrowth promotion compared to no inhibitor (vehicle) [1] | also measured
O=C(CCCCCc1ccc2c(c1)c1ccccc1n2Cc1ccccc1)NO [Compound 4, 6-(9-Benzyl-9H-carbazol-3-yl)-N-hydroxyhexanamide] | reduced neurite growth activity and viability | 0.1 | significantly more neurite outgrowth promotion | 
O=C(CCCCCCCc1ccc2[nH]c3ccccc3c2c1)NO [Compound 5, 8-(9H-Carbazol-3-yl)-N-hydroxyoctanamide] | reduced neurite growth activity and viability | 1 | significantly more neurite outgrowth promotion | cell viability (cytotoxicity) [2]: does not show any observable toxicity; crossing of the blood-brain barrier (detection in brain extract by TLC) [3]: crossing the BBB; HDAC class selectivity [4]: selectivity for class II (class IIa-HDAC4 and class IIb- HDAC6) over class I (HDAC8); latency to social interaction [5, 7]: not at 50 mg dose; total time spent in interaction zone [5, 7]: not at 50 mg dose; neurite outgrowth compared to vorinostat and tubastatin-A ([1]; Neuro2A cells, at optimum neuritogenic concentrations): remarkably more neurite outgrowth; acetylated H3 [6]: significant increase; acetylated H4 [6]: significant increase; acetylated tubulin [6]: significant increase
O=C(CCCCC(=NO)c1ccc2c(c1)c1ccccc1n2Cc1ccccc1)NO [Compound 6, 6-(9-Benzyl-9H-carbazol-3-yl)-N-hydroxy-6-(hydroxyimino)hexanamide] | reduced neurite growth activity and viability | 0.01 | significantly more neurite outgrowth promotion | 
O=C(CCCCCCC(=NO)c1ccc2c(c1)c1ccccc1n2Cc1ccccc1)NO [Compound 7, 8-(9-Benzyl-9H-carbazol-3-yl)-N-hydroxy-8-(hydroxyimino)octanamide] | reduced neurite growth activity and viability | 0.1 | significantly more neurite outgrowth promotion | 
O=C(CCCCc1ccc2c(c1)c1ccccc1n2CC(=O)NO)NO [Compound 8, N-hydroxy-5-(9-(2-(hydroxyamino)-2-oxoethyl)-9H-carbazol-3-yl)pentanamide] | reduced neurite growth activity and viability | 0.1 | significantly more neurite outgrowth promotion | 
O=C(CCCC(=NO)n1c2ccccc2c2ccccc21)NO [Compound 10, 5-(9H-Carbazol-9-yl)-N-hydroxy-5-(hydroxyimino)pentanamide] | reduced neurite growth activity and viability | 0.1 | significantly more neurite outgrowth promotion | 
O=C(CCCCC(=NO)n1c2ccccc2c2ccccc21)NO [Compound 11, 6-(9H-Carbazol-9-yl)-N-hydroxy-6-(hydroxyimino)hexanamide] | reduced neurite growth activity and viability | 0.1 | significantly more neurite outgrowth promotion | 
CNCCC(Oc1ccc(C(F)(F)F)cc1)c1ccccc1 (stereo not drawn) [fluoxetine, reference compound] |  |  |  | freezing duration (social interaction test) ([5]; compound 5 (10, 25, 50 mg/kg tested), fluoxetine 15 mg/kg): trend of decreased freezing duration
CN1CCc2c(c3ccccc3n2Cc2ccc(C(=O)NO)cc2)C1 [tubastatin-A, reference compound] | reduced neurite growth activity and viability | 10 | significantly more neurite outgrowth promotion | 
O=C(CCCCCCC(=O)Nc1ccccc1)NO [vorinostat, suberoylanilide hydroxamic acid, reference compound] | reduced neurite growth activity and viability | 1 |  | 
